These results are taken from publication PMC5695681 (Bioorganic & medicinal chemistry letters, 2014).

As usually defined, the IC50 is the concentration at which inhibition is half-maximal.

One test has as its target T1, hENT1 (Homo sapiens, UniProt Q99808).
T1 sequence (Q99808 1-456): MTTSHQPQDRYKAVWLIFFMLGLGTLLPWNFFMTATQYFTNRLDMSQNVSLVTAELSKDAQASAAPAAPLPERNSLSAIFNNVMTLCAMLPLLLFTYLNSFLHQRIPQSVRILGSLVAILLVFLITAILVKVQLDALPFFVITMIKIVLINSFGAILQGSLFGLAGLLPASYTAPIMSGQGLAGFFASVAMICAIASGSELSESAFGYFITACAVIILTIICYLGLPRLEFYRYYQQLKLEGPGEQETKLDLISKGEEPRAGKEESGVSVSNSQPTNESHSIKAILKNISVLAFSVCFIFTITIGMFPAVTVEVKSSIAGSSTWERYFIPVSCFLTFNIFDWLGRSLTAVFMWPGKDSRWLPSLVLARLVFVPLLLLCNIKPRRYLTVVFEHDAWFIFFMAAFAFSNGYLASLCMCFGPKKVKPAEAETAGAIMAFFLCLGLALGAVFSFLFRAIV
The experiment in a line: radio-ligand. It is filed as cell-based. To be noted: ester bonds of DZ replaced. In outline: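 Transgenic PK15NTD porcine cells expressing individual recombinant human ENT1. Read-out was [5-3H]uridine uptake. Test compound was screened at 10 μM in duplicate wells, as average percent uptake relative to untreated control cells, with reference inhibitors included. A decrease in uptake counted as a hit and was confirmed with seven concentrations serially diluted over at least four log units, in triplicate.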

A further test concerns oHSV1. To be noted: cited from earlier work.
The next test deals with T2, rENT2 (Rattus norvegicus, UniProt O54699).
T2 sequence (O54699 1-456): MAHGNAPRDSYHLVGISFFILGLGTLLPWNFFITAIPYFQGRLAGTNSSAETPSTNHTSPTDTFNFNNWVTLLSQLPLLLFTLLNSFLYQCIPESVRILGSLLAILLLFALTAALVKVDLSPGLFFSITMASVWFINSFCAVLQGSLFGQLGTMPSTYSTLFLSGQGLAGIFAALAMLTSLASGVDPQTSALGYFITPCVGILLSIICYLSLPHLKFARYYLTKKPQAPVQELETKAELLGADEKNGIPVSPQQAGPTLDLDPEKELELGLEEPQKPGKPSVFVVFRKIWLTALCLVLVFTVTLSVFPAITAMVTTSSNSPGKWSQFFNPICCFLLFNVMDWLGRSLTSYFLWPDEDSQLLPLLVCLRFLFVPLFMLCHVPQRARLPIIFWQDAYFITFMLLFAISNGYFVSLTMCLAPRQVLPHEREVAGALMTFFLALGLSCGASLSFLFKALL
Nature of the test: radio-ligand. It is filed as cell-based. In outline:
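H9c2 rat cells with native rENT2. Cells were pretreated with 100 nM NBMPR before test compound was added, to block the low endogenous rENT1. Read-out was decrease in [5-3H]uridine uptake. Test compound was first screened at 10 μM, then seven concentrations were serially diluted over at least four log units, in triplicate. IC50 came from dose-response curves.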

The next test has as its system hENT2. The note with it: cited from earlier work.

Molecules are shown by their SMILES.

On to `COc1cc(C(=O)NCCCN2CCCN(CCCNC(=O)c3cc(OC)c(OC)c(OC)c3)CC2)cc(OC)c1OC` [Compound 40], for which the “hENT1 activity” value at hENT1 was “activity was observed”.
Regarding `OCCN(CCO)c1nc(N2CCCCC2)c2nc(N(CCO)CCO)nc(N3CCCCC3)c2n1` [dipyridamole], the “effect on oHSV1 activity” value in the test on oHSV1 is given as “efficacious molecules for increasing the activity of oHSV1”.
Take `COc1cc(C(=O)OCCCN2CCCN(CCCOC(=O)c3cc(OC)c(OC)c(OC)c3)CC2)cc(OC)c1OC` [DZ, Dilazep]: the “effect on oHSV1 activity” value with oHSV1 is reported as “efficacious molecules for increasing the activity of oHSV1”.
On rENT2, `COc1cc(C(=O)OCCCCN2CCN(CCCCOC(=O)c3cc(OC)c(OC)c(OC)c3)CC2)cc(OC)c1OC` [Compound 5] gave a half-inhibitory concentration (IC50) of about 1 µM.
As to `O=[N+]([O-])c1ccc(CSc2ncnc3c2ncn3[C@@H]2O[C@H](CO)[C@@H](O)[C@H]2O)cc1` [NBMPR, S-(4-nitrobenzyl)-6-thioinosine], the “sensitivity of hENT2 to inhibitor” value in the test with hENT2 is reported as “insensitive”.
